The values below come from ChEMBL document CHEMBL4842317, “Discovery of novel 3-hydroxyandrosta-5,7-Diene-17-Carboxylic acid derivatives as anti-inflammatory bowel diseases (IBD) agents” (Eur J Med Chem, 2021).

Activity calls are given as the source filed them. The calls are words filed in the database; no cut-off is given here.

In test [1] the test system is Mus musculus. Description: Antiinflammatory activity against DSS-induced colitis C57BL/6 mouse model assessed as colon with intact structure with few inflammatory cells at 50 to 100 mg/kg, ip administered for 7 days by hematoxylin and eosin staining based microscopic analysis. In kind it is functional, organism-based. Conditions: dose 50-100 mg/kg, time 7.0 day. In short, it runs like this: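 DSS colitis (3.5% DSS, male C57BL/6 mice, n=5 per group) with 7-day intraperitoneal dosing in saline/castor oil/ethanol/DMSO vehicle. Colons are fixed in formalin, paraffin-embedded and stained with H&E (viewed at 200X). Separately, sections undergo CD86 immunohistochemistry (citrate antigen retrieval, 3% H2O2 block, 1:200 primary and HRP secondary, hematoxylin counterstain) viewed at 400X.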

The subject of test [2] is RAW264.7. The test is described as follows: Antiinflammatory activity against mouse RAW264.7 cells assessed as inhibition of LPS-induced NO production at 20 uM after 24 hrs by Griess assay. In kind it is functional. In short, it runs like this: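 RAW 264.7 cells (1 × 10^5 cells/mL) are cultured 24 h, stimulated with LPS (100 ng/mL final), and treated with compounds from 100 μM downward for 24 h in DMEM with 10% FBS. Medium nitrite is measured by Griess reaction (sulfanilamide, naphthylethylenediamine, phosphoric acid, 10 min, room temperature, dark). Mean + SD from three independent experiments.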

The subject of test [3] is Mus musculus. Description: Antiinflammatory activity against DSS-induced colitis C57BL/6 mouse assessed as decrease in p-p65 level in colon at 25 mg/kg, ip administered for 7 days by western blot analysis. In kind it is functional, organism-based. Conditions: time 7.0 day. Put shortly:
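Male C57BL/6 mice, 6 weeks old, 5 per group, given 3.5% DSS solution plus daily intraperitoneal drug (100 μL, in saline/castor oil/ethanol/DMSO 70:10:15:5) for 7 days. Colons collected after sacrifice. IL-1β is normalised per milligram of colonic protein. p-IκB-α and p-p65 in colonic protein are measured by Western blot. Bars give mean + SD.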

For test [4], the system named is RAW264.7. Description: Antiinflammatory activity against mouse RAW264.7 cells assessed as decrease in LPS-induced NF-kappB mRNA expression in presence of LPS by qRT-PCR analysis. The class given is functional, cell-based. Conditions: dose 0.31-20 µM. In short, it runs like this: (§1)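 RAW 264.7 cells are grown 12 h in six-well plates, then exposed to LPS (100 ng/ml) plus compound for 8 h. Reverse transcription is followed by SYBR Green qPCR with GAPDH as internal control. Relative expression is calculated by 2^-ΔΔCT versus the untreated control. Mean + SD from three independent experiments.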

For test [5], the system named is RAW264.7. The test is described as follows: Inhibition of PI3K/Akt signaling in mouse RAW264.7 cells assessed as inhibition of LPS-induced NFkappB p-p65 accumulation at 1.25 uM in presence of LPS by western blot analysis. The class given is cell-based. Put shortly:
(§2)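 Lysates of LPS-stimulated RAW 264.7 cells (20–30 μg protein) are run on 10% SDS-PAGE, blotted, blocked with 5% milk, probed overnight at 4 °C (1:5,000), then detected with HRP secondary and ECL. Actin, GAPDH or H3 (nuclear fraction) serve as loading controls, with densitometry ratios. Blots are representative of three independent experiments; mean + SD (n = 3).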

Test [6] concerns RAW264.7. Description: Antiinflammatory activity against mouse RAW264.7 cells assessed as inhibition of LPS-induced iNOS mRNA expression incubated for 8 hrs in presence of LPS by qRT-PCR analysis. The class given is functional, cell-based. The following applies: dose 0.31-20 µM. Put shortly: as §1
The test system of test [7] is Mus musculus. Description: Antiinflammatory activity against DSS-induced colitis C57BL/6 mouse model assessed as attenuation of colon length shortening at 50 mg/kg, ip administered for 7 days. Conditions: time 7.0 day. In kind it is functional, organism-based. Put shortly:
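Male C57BL/6 mice, 6 weeks old, 5 per group, given 3.5% DSS in drinking solution with intraperitoneal drug in saline/castor oil/ethanol/DMSO (70:10:15:5) daily for 7 days. Colons are photographed after sacrifice by cervical dislocation for gross assessment.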

In test [8] the test system is RAW264.7. Description: Antiinflammatory activity against mouse RAW264.7 cells assessed as inhibition of LPS-induced IL-6 production measured after 24 hrs in presence of LPS by ELISA. Conditions: dose 0.31-20 µM. The class given is functional, cell-based. In short, it runs like this:
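RAW 264.7 cells are seeded at 2 × 10^5 per well, grown 12 h, and given 100 ng/mL LPS with compound at 0.31 to 20 μM for 24 h. Supernatant IL-1β and IL-6 are quantified by ELISA. Mean + SD, n = 3.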

In test [9] the test system is RAW264.7. The test is described as follows: Inhibition of PI3K/Akt signaling in mouse RAW264.7 cells assessed as inhibition of LPS-induced NFkappB p-p65 accumulation in presence of LPS by western blot analysis. In kind it is cell-based. Conditions: dose 0.31-20 µM. Put shortly: as §2
The subject of test [10] is RAW264.7. Description: Antiinflammatory activity against mouse RAW264.7 cells assessed as inhibition of LPS-induced iNOS mRNA expression at 20 uM incubated for 8 hrs in presence of LPS by qRT-PCR analysis. The class given is functional, cell-based. Put shortly:
as §1

`C[C@]12CC[C@H]3[C@@H](CC=C4C[C@@H](O)CC[C@@]43C)[C@@H]1CC[C@@H]2C(=O)n1ccnc1`: the result with Mus musculus [1], in the test on Mus musculus [3], in the test with Mus musculus [7] and in the test on RAW264.7 [10] was Active. Further, the inhibition at 20 µM with RAW264.7 [2] is 100%. Also, the Activity entry in the test with RAW264.7 [4], in the test with RAW264.7 [6] and with RAW264.7 [8] was “Dose-Dependent Effect” in each case. Further, in the test with RAW264.7 [5], the inhibition result is “Active”. In addition, the inhibition entry in the test on RAW264.7 [9] was “Dose-Dependent Effect”.
